The values that follow come from BindingDB's records for doi:10.1021/jm9003297 (University of Bonn, 2009).

In general, Ki refers to a measure of affinity in units of concentration, obtained from inhibition or displacement. The IC50 is the concentration needed to halve the response being measured.

One test deals with P2Y purinoceptor 12 (Homo sapiens, UniProt Q9H244). The test is described as follows: Displacement of [3H]PSB0413 from human platelet P2Y12 receptor. Summed up:
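Membranes from outdated human blood-bank platelets (4-5 days post-donation), washed, centrifuged, homogenized, stored at -80 °C. 100 µg protein incubated with 5 nM [³H]PSB-0413 in 50 mM Tris-HCl pH 7.4 for 1 h at rt, then filtered over GF/B. Nonspecific binding with 1 mM ADP. Screen at 10 µM. Ki from curves of 6-7 concentrations over 3 log units. At least three experiments in triplicate.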
(Displacement assays read how much labelled ligand stays bound in the presence of the test substance.)

Test [1] is described as follows: Displacement of [3H]DPCPX from human adenosine A1 receptor expressed in CHO cells assessed as ratio of IC50 in presence of GTP to absence of GTP by GTP shift assay.

The structures appear in SMILES notation.

P2Y purinoceptor 12, sequence (Q9H244 whole entry): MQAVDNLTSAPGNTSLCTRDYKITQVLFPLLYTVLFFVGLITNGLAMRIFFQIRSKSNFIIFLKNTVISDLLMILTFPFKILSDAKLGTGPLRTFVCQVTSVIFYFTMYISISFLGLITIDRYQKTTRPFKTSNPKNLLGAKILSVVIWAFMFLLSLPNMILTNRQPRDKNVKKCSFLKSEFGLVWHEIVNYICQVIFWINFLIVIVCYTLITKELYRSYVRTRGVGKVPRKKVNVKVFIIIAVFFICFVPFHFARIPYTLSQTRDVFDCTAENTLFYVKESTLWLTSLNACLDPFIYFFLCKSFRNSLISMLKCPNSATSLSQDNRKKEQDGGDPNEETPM

In turn, `CN(C)[C@@H]1C(=O)C(C(N)=O)C(=O)[C@@]2(O)C(=O)C3C(=O)c4c(O)ccc(Cl)c4[C@@](C)(O)[C@H]3C[C@@H]12` (stereo partly drawn) showed a Ki at P2Y purinoceptor 12 above 10 µM. Still for that read-out and setting: the result for `CN(C)[C@@H]1C(=O)C(C(N)=O)C(=O)[C@@]2(O)C(=O)C3C(=O)c4c(O)cccc4[C@@](C)(O)[C@H]3C[C@@H]12` (stereo partly drawn) [Achromycin] reads above 10 µM. For `Nc1c(S(=O)(=O)O)cc(Nc2ccc(Nc3ncccn3)c(S(=O)(=O)O)c2)c2c1C(=O)c1ccccc1C2=O` [Disodium 1-amino-4-[4-([1,3]diazine-2-ylamino)-3-sulfophenylamino]-9,10-dioxo-9,10-dihydroanthracene-2-sulfonate], in test [1], the IC50 was 0.76 µM.
